Activity calls are given as the source filed them. The calls are words filed in the database; no cut-off is given here.
Tests used:
EMT6 [1] = assay: Cytotoxicity against mouse EMT6 cells assessed as survival fraction ratio under hypoxic condition at 0.5 mM incubated for 30 mins followed by compound wash out measured after 10 to 14 days by clonogenic assay relative to control; format: functional
In short: (§1)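 Clonogenic radiosensitization. Cells (300000 per dish, DMEM/F12) were grown 24 h at 37 °C, 5% CO₂, then exposed to compound for 30 min. Hypoxic dishes were degassed by six vacuum/N₂ cycles, and all dishes were shaken 30 min at room temperature. Dishes were ⁶⁰Co γ-irradiated (0–20 Gy) under N₂ or air, then trypsinized and replated. Colonies were grown 10−14 days, stained, and counted, in triplicate. Surviving fractions at 18 Gy were taken from survival plots.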

EMT6 [2] = assay: Cytotoxicity against mouse EMT6 cells after 3 days by MTT assay; format: functional, cell-based; conditions: EMT6, 72 h
In short: (§2)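 MTT assay. Exponentially growing cells were seeded at 8 × 10² cells/well and held 24 h at 37 °C in 5% CO₂. Compound from a 2 mM stock in 95% ethanol was added, with a maximum final concentration of 1 mM. Exposure lasted 3 days at 37 °C. MTT was added for 4 h, formazan dissolved in DMSO, and absorbance read at 540 nm. IC50s were estimated from survival plots.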

[3] = Cytotoxicity against mouse KBALB-STK cells after 3 days by MTT assay; format: functional, cell-based; conditions: 72 h; in short: as §2
HeLa [4] = assay: Cytotoxicity against human HeLa cells after 3 days by MTT assay; format: functional, cell-based; conditions: 72 h; in short: as §2
[5] = Cytotoxicity against human MOO6X cells after 3 days by MTT assay; format: functional, cell-based; conditions: 72 h; in short: as §2
[6] = Cytotoxicity against human MOO6X cells assessed as survival fraction ratio under hypoxic condition at 0.5 mM incubated for 30 mins followed by compound wash out measured after 10 to 14 days by clonogenic assay relative to control; format: functional; in short: as §1
[7] = Ratio of IAZA IC50 to compound IC50 for human MOO6X cells; format: functional
HeLa [8] = assay: Cytotoxicity against human HeLa cells assessed as survival fraction under hypoxic condition to hypoxic condition plus sensitizer at 0.5 mM after 30 mins by clonogenic assay relative to control
[9] = Cytotoxicity against mouse KBALB cells after 3 days by MTT assay; format: functional, cell-based; conditions: 72 h; in short: as §2
[10] = biological target: T1, Solute carrier family 2, facilitated glucose transporter member 2 (Homo sapiens) (UniProt P11168); assay: Binding affinity to recombinant GLUT2 expressed in Xenopus oocytes assessed as inhibition of [14C]glucose uptake after 20 mins by liquid scintillation counting; format: cell-based; conditions: Oocyte
T1 sequence (whole entry): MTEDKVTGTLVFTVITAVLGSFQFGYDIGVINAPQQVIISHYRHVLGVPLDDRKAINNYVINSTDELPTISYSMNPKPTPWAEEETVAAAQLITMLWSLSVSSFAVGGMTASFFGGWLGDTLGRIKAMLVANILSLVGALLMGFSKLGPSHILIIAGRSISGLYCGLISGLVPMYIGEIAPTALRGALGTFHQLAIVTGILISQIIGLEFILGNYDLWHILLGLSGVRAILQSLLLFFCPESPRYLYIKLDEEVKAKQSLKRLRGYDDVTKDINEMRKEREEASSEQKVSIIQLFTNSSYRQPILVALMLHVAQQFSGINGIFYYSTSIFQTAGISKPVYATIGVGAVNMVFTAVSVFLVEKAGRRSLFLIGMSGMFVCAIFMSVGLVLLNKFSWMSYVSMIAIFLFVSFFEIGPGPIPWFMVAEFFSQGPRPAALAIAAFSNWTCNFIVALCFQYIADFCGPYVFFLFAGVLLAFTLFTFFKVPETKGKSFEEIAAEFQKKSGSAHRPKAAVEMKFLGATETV
In short: (§3)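 Xenopus oocytes expressing the GLUT were incubated in groups of 10−12 in Na⁺ transport medium (Hepes, pH 7.5) with [¹⁴C]glucose (1 μCi/mL) and inhibitor for 20 min at 20 °C. Oocytes were washed six times in ice-cold medium, dissolved in 1% SDS, and counted by liquid scintillation. Uptake inhibition was plotted against inhibitor concentration; for GLUT-2, EC50 came from four-parameter logistic fitting.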

[11] = biological target: T2, Solute carrier family 2, facilitated glucose transporter member 1 (Homo sapiens) (UniProt P11166); assay: Binding affinity to recombinant GLUT1 expressed in Xenopus oocytes assessed as inhibition of [14C]glucose uptake after 20 mins by liquid scintillation counting; format: cell-based; conditions: Oocyte; in short: as §3
T2 sequence (whole entry): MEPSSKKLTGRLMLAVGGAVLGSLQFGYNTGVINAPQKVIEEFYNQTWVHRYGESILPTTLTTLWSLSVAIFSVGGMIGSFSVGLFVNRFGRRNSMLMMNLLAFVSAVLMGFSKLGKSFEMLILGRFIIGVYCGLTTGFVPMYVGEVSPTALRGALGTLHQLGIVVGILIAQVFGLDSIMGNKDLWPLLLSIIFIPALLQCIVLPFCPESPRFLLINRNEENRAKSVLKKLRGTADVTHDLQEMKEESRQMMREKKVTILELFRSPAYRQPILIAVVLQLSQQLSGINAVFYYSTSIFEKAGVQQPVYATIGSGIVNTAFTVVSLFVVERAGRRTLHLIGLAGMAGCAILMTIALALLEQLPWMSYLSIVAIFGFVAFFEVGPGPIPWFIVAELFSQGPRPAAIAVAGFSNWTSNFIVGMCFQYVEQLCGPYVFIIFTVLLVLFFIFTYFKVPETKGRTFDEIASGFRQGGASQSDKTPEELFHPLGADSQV

EMT6 [12] = assay: Cytotoxicity against mouse EMT6 cells assessed as survival fraction ratio under hypoxic condition at 0.1 to 1 mM after 6 hrs relative to control; format: functional

| Structure (SMILES) | Ratio (EMT6 [1]) | IC50 (EMT6 [2]) [µM] | IC50 [3] [µM] | IC50 (HeLa [4]) [µM] | IC50 [5] [µM] | Ratio [6] | Ratio IC50 [7] | Ratio (HeLa [8]) | IC50 [9] [µM] | ED50 [10] [µM] | inhibition [11] | Ratio (EMT6 [12]) |
| --- | --- | --- | --- | --- | --- | --- | --- | --- | --- | --- | --- | --- |
| O=[N+]([O-])c1nccn1CC(O)COC[C@H]1OC(O)[C@H](O)[C@@H](O)[C@@H]1O (mixture of isomers) | 1 | 600 | 500 | 500 | 50 | 1 | 10 | 1.2 | 500 |  |  |  |
| O=[N+]([O-])c1nccn1CC([18F])COC[C@H]1OC(O)[C@H](O)[C@@H](O)[C@@H]1O (mixture of isomers) | 1.2 | > 1000 | > 1000 | > 1000 | > 1000 | 1.3 |  | 1.3 | > 1000 |  |  |  |
| O=[N+]([O-])c1nccn1/C=C/COC[C@H]1OC(O)[C@H](O)[C@@H](O)[C@@H]1O (mixture of isomers) | 1.4 | > 1000 |  |  |  | 1.3 |  | 1.7 |  | 500 | Active |  |
| O=[N+]([O-])c1nccn1[C@H]1O[C@H](C[123I])[C@@H](O)[C@@H]1O [IODOAZOMYCIN ARABINOSIDE] |  | > 1000 | 500 | > 1000 | > 1000 |  |  |  | 500 |  |  | 1.5 |
